Screens deposited in PubChem BioAssay by several laboratories.
Shown are actives, neighbours in structure and some others; about 2.6% of the full set was active somewhere.
core dimer inh – HCV core protein dimerization inhibition. hit rate 0.33% among 300,000. TR-FRET GST/Flag-core106 dimerization, 1536-well. inhibition, % at 5 µM. AID 1899;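 active = inhibition above the mean of all tested compounds plus 3 SD, set per screening campaign, cut at about 45% in these data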
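test system = GST/Flag-tagged HCV core106 proteins | probe or stimulus = Eu donor and XL665 acceptor anti-tag antibodies | times = compound-protein-antibody incubation 4 h at 22.5 °C | signal = TR-FRET, excitation 340 nm, emission 617 and 671 nm | measure = percent inhibition of core106 dimerization signal | controls = wells lacking GST-core106 and wells with excess unlabelled core106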
ABHD5-PLIN5 inh – blocks binding of human ABHD5 to perilipin-5; inhibition, % at 4 µM; hit rate 0.78% among 360,000; Split G. princeps luciferase complementation, luminescence, 4 h; Q00G26+Q8WTS1;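 active = inhibition above the mean inhibition across every tested compound plus 3 SD, cut at about 22% in these data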;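 also: 0% = DMSO only wells and the 100% control is not disclosed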
Target sequence (Q00G26 whole entry, looked up): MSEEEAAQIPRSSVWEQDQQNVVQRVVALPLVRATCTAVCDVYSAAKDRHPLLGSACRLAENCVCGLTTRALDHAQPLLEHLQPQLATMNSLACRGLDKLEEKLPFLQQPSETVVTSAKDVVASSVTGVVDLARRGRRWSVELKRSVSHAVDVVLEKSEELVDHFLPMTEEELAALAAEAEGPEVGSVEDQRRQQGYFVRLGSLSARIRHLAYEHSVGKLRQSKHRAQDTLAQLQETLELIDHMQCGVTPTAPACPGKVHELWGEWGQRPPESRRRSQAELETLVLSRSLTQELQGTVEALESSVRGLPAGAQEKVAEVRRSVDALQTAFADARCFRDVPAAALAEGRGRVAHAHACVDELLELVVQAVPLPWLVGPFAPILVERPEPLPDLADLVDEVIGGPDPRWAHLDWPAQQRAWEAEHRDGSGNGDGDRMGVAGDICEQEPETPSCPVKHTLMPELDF
Target sequence (Q8WTS1 whole entry, looked up): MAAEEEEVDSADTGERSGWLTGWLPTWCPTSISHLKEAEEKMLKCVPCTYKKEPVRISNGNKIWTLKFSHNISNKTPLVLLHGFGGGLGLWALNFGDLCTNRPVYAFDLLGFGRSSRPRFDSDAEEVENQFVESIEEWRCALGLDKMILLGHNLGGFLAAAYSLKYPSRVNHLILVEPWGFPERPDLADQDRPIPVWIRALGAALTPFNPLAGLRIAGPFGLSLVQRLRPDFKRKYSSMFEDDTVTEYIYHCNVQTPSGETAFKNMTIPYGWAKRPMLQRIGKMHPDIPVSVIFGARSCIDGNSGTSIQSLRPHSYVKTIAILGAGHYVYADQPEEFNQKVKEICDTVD
rCAG RNA binder – r(CAG) repeat RNA binding; TO-PRO-1 dye displacement fluorescence; inhibition, % at 3 µM; hit rate 1.3% among 370,000;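 active = inhibition above the plate cutoff, the mean of all test compounds on that plate plus 3 SD, cut at about 35% in these data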;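 also: 0% = DMSO alone and 100% = 100 µM mitoxantrone as full dye displacement; higher means more dye released from RNA so lower well fluorescence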
NadD block – blocks S. aureus nicotinate mononucleotide adenylyltransferase | purified NadD enzyme, colorimetric absorbance read-out | AID 602399 | inhibition, % at 20 µM | hit rate 0.78% among 360,000; in the data active = inhibition above about 26%
* marks the source's active call; other numbers are inactive results; · = no result given.

SMILES	core dimer inh	ABHD5-PLIN5 inh	rCAG RNA binder	NadD block
COc1ccc(Cn2c(N)c(C(=O)NCc3ccco3)c3nc4ccccc4nc32)cc1	35	22*	24	30
Cc1c(NP(=S)(C(C)(C)C)C(C)(C)C)c(=O)n(-c2ccccc2)n1C	1	-1	0	2
CC(C)NC1(c2ccccc2)CCCCC1	·	·	4	·
O=C(O)c1cccc2c1NC(C(=O)O)C1CC(Sc3ccccc3[N+](=O)[O-])C(Cl)C21 (configuration not stated)	-6	9	100*	14
COCCCNC(=O)Cn1cc(/C=C2\C(=O)NC(=O)N(c3ccccc3F)C2=O)c2ccccc21	-3	27*	·	4
O=C1NC(=O)N(c2ccccc2F)C(=O)/C1=C/c1ccc(Sc2nc3ccccc3[nH]2)o1	5	-3	46*	45*
Cc1ccc(N2C(=O)NC(=O)/C(=C\c3ccc([N+](=O)[O-])o3)C2=O)cc1	4	·	·	·
CCOC(=O)[C@]12Cc3ccccc3[C@H]1N(C)C(=O)c1cc(OC)ccc12	·	11	1	4
CCN1/C(=C\C=C\C2=[N+](CC)c3ccccc3C2(C)C)C(C)(C)c2ccccc21	8	46*	·	10
O=C1NC(=O)N(Cc2ccco2)C(=O)/C1=C/c1ccc(-c2cccc([N+](=O)[O-])c2)o1	16	20	·	67*
CC(C)n1c(O)c(C2c3cc(Cl)ccc3Oc3[nH]c(=O)n(C(C)C)c(=O)c32)c(=O)[nH]c1=O (configuration not stated)	·	37*	·	-2
CCOP(=O)(OCC)OCC	·	4	0	-3
O=C1NC(=O)[C@]2(Cc3ccccc3N3CCN(c4ccccc4)CC32)C(=O)N1Cc1ccccc1 (some centres not stated)	43	-7	19	48*
CCOc1cc2c(cc1OCC)-n1cccc1C(c1cc(OC)ccc1F)NC2 (configuration not stated)	-6	-1	-9	-5
O=C1NC(=S)NC(=O)C1=Cc1ccc2c(c1)CCN2CCCCl	65*	-17	·	53*
CCOc1cc(/C=C2/C(=O)NC(=O)N(c3ccc(CC)cc3)C2=O)ccc1OC(=O)c1cccs1	7	22*	·	9
O=C(O)c1cc[c]([Hg][Cl])cc1	13	82*	·	20
O=C(N/N=C/c1c(O)n(Cc2ccccc2)c(=O)[nH]c1=O)c1ccccc1O	0	3	81*	0
C[C@H]1CNCCN1c1ccc(N2CC[C@@H](O)C2)c(C#N)c1	·	·	1	·
C[C@@H]1C(=O)O[C@H]2[C@H](O)[C@]34[C@@H]5OC(=O)[C@]3(OC3OC(=O)[C@H](O)C34[C@H](C(C)(C)C)[C@@H]5O)[C@@]12O (some centres not stated)	·	0	2	-1
Cc1ccccc1N1C(=O)NC(=O)/C(=C\c2ccc3c(c2)CCCN3Cc2ccccc2)C1=O	15	-2	5	39*
Cn1c(O)c(C(c2ccncc2)c2c(O)n(C)c(=S)n(C)c2=O)c(=O)n(C)c1=S	-1	14	11	1
COP(=O)(C(=O)Nc1ccccc1)C(CC(C)C)NC(=O)OCc1ccccc1 (configuration not stated)	·	·	0	·
C/C1=C\[C@@H](C)C/C=C/[C@H]2[C@@H]3O[C@]3(C)[C@@H](C)[C@H]3[C@H](Cc4c[nH]c5ccccc45)NC(=O)[C@]32C(=O)/C=C/C(=O)[C@@H]1O	0	70*	·	2
Cc1cccc(N=C2c3cc([N+](=O)[O-])ccc3-c3c2cc([N+](=O)[O-])cc3[N+](=O)[O-])c1	·	22*	4	18
SMILES	core dimer inh	ABHD5-PLIN5 inh	rCAG RNA binder	NadD block
Cc1cccc(N2C(=O)NC(=O)/C(=C/c3ccc(N4CCOCC4)cc3)C2=O)c1	-2	22*	10	4
CCC1CN1P1(=O)OCC(C)([N+](=O)[O-])CO1 (configuration not stated)	·	4	0	2
O=C1NC(=O)N(CCc2ccc(F)cc2)C(=O)/C1=C/c1ccco1	10	0	74*	34*
NC(N)=N/N=C/c1cn(-c2ccccc2)nc1-c1cccs1	-7	2	36*	-2
O=C(NCC1=C(c2cccc3ccccc23)C[C@@H]2CC[C@H]1N2Cc1ccco1)c1cccs1	·	10	3	0
COC(=O)C1=Nc2ccccc2/C1=C\c1c(O)n(-c2ccc(OC)cc2)c(=O)[nH]c1=O	4	38*	10	4
O=C1NC(=O)N(c2ccc3c(c2)OCO3)C(=O)/C1=C/c1ccc(N2CCCCC2)o1	-26	4	-30	5
CCOP(=O)(CCP(=O)(OCC)OCC)OCC.C[CH2][Sn]([Cl])([Cl])[CH2]C	·	78*	3	-1
Cc1ccccc1C(=O)N1Cc2cnnn2-c2ccccc2C1C#N (configuration not stated)	·	9	4	9
CCCCC1(CCCC)C(=O)NC(=Nc2cccc(C)c2)NC1=O	4	0	8	0
Cc1c(C=O)c2ccccc2n1Cc1ccc([N+](=O)[O-])cc1	2	1	0	0
COc1ccc(-n2c(O)c(/C(C)=N/Nc3ccccc3)c(=O)[nH]c2=O)cc1	4	15	5	11
OC1CN2CCCC(O)C2C1O (configuration not stated)	·	·	0	·
Cc1nn(Cc2ccc(Cl)cc2Cl)c(Cl)c1C(=O)Nc1ccc(OC(F)F)cc1	5	0	-1	-2
CN(C)c1ccc(/C=C2/C(=O)NC(=O)N(Cc3ccco3)C2=O)cc1	4	2	26	12
COc1ccc(N2C(=O)/C(=C/c3ccc(N(C)C)o3)C(=O)NC2=S)cc1	-2	23*	-48	8
COc1cc(/C=C2/C(=O)NC(=O)N(c3ccccc3)C2=O)ccc1O	-6	15	3	3
CCN1C(=O)NC(=O)/C(=C/c2cc(C)n(-c3sc(C)c(C)c3C#N)c2C)C1=O	6	-8	5	9
Cc1cc(/C=C2\C(=O)NC(=O)N(c3ccc(Cl)cc3)C2=O)c(C)n1-c1cccc(C(=O)O)c1	8	12	27	5
Cc1ccc(/C=C2\C(=O)NC(=S)N(c3ccc(F)cc3)C2=O)s1	-1	-5	28	32*
Cc1ccc(N2C(=O)NC(=O)/C(=C\c3cc(C)n(-c4sc5c(c4C#N)CCCC5)c3C)C2=O)cc1	19	9	11	34*
CCOC(=O)[C@]12Cc3c(cc(OC)c(OC)c3OC)[C@H]1N(C)C(=O)c1cc(OC)ccc12	·	23*	0	-2
C=CCOc1ccc(CC2C(=O)N(C)C(=O)N(C)C2=O)cc1	85*	2	10	7
Cc1cc(C)cc(N2C(=O)NC(=O)/C(=C\c3cccn3-c3ccc(Cl)cc3)C2=O)c1	11	-3	8	25
CCOC(=O)c1c(-n2c(C)cc(C=C3C(=O)NC(=S)NC3=O)c2C)sc2c1CCCC2	21	-15	·	46*
COc1cc(/C=C(/C)[N+](=O)[O-])ccc1OCc1ccccc1Cl	23	90*	·	4
CCCCCn1c(N)c(C(=O)NCCN2CCOCC2)c2nc3ccccc3nc21	-2	5	-1	-7
COc1ccc2c3c([nH]c2c1)[C@H](C=C(C)C)N1C(=O)[C@@H]2CCCN2C(=O)[C@@H]1C3	·	·	0	·
O=C1NC(=O)N(c2ccccc2)C(=O)/C1=C/c1ccc(Sc2ccccc2)o1	9	16	·	37*
CCC1(c2ccc(C)cc2)C(=O)NC(=S)NC1=O	·	13	4	-3
